Measured values published in ChEMBL document CHEMBL3600357 (J Med Chem, 2015).
Calls of active or inactive are those of the source. The calls are words filed in the database; no cut-off is given here.

Columns and labels:
SJSA-1 [1] = test: Inhibition of cell proliferation of human SJSA1 cells
[2] = Intrinsic clearance in human liver microsomes; format: ADME; settings: read-out: CLH
Rattus norvegicus [3] = test: Terminal half life in Sprague-Dawley rat at 1 mg/kg, iv; format: ADME, organism-based; settings: in vivo
Outline: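 Sprague-Dawley rats. IV dose given as a solution in NMP:PEG200 (10:90); 3 mg/kg PO given as a suspension in CMC:water:Tween (0.5:99:0.5). AUC and Cmax dose-normalized to 1 mg/kg. Mean ± SD from four rats.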

Rattus norvegicus [4] = test: Volume of distribution at steady state in Sprague-Dawley rat at 1 mg/kg, iv; format: ADME, organism-based; settings: in vivo
[5] = Protein binding in Sprague-Dawley rat plasma by equilibrium dialysis method; format: ADME, cell-free; settings: read-out: PPB
Outline: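 Rat plasma protein binding by rapid equilibrium dialysis (RED) in 100% plasma.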

[6] = molecular target: E3 ubiquitin-protein ligase Mdm2 (Canis lupus familiaris, UniProt P56950); test: Inhibition of dog MDM2 by TR-FRET assay
[7] = Inhibition of rat MDM2 by TR-FRET assay
[8] = Terminal half life in OF1 mouse at 1 mg/kg, iv; format: ADME, organism-based; settings: in vivo, read-out: beta t1/2 (converted)
Mus musculus = test: AUC in OF1 mouse at 3 mg/kg, po; format: ADME, organism-based; settings: in vivo
[9] = Volume of distribution at steady state in beagle dog at 0.1 mg/kg, iv; format: ADME, organism-based, Canis lupus familiaris; settings: in vivo, read-out: Vdss
[10] = Terminal half life in beagle dog at 0.1 mg/kg, iv; format: ADME, organism-based, Canis lupus familiaris; settings: in vivo, read-out: beta t1/2 (converted)
Canis familiaris [11] = test: AUC in beagle dog at 0.3 mg/kg, po; format: ADME, organism-based, Canis lupus familiaris; settings: in vivo
Canis familiaris [12] = test: Oral bioavailability in beagle dog at 0.3 mg/kg; format: ADME, organism-based, Canis lupus familiaris; settings: in vivo
[13] = Protein binding in beagle dog plasma by equilibrium dialysis method; format: ADME, cell-free, Canis lupus familiaris; settings: read-out: PPB
[14] = Terminal half life in cynomolgus monkey at 0.1 mg/kg, iv; format: ADME, organism-based, Macaca fascicularis; settings: in vivo, read-out: beta t1/2 (converted)
[15] = Tmax in cynomolgus monkey at 0.3 mg/kg, po; format: ADME, organism-based, Macaca fascicularis; settings: in vivo
[16] = molecular target: T1, Apoptosis regulator Bcl-2 (Homo sapiens, UniProt P10415); test: Inhibition of Bcl2 (unknown origin) assessed as inhibition of Bcl2-Bak interaction by TR-FRET assay
[17] = molecular target: T1, Apoptosis regulator Bcl-2; test: Inhibition of Bcl2 (unknown origin) assessed as inhibition of Bcl2-Bad interaction by TR-FRET assay
[18] = molecular target: Induced myeloid leukemia cell differentiation protein Mcl-1 (Homo sapiens, UniProt Q07820); test: Inhibition of Mcl1 (unknown origin) assessed as inhibition of Mcl1-Noxa interaction by TR-FRET assay
[19] = molecular target: E3 ubiquitin-protein ligase XIAP (Homo sapiens, UniProt P98170); test: Inhibition of XIAP (unknown origin) assessed as inhibition of XIAP-BIR3 interaction by TR-FRET assay
[20] = molecular target: Baculoviral IAP repeat-containing protein 2 (Homo sapiens, UniProt Q13490); test: Inhibition of cIAP (unknown origin) assessed as inhibition of cIAP-BIR3 interaction by TR-FRET assay
HCT-116 [21] = test: Inhibition of cell proliferation of human HCT116 cells expressing p53
HCT-116 [22] = test: Inhibition of cell proliferation of human HCT116 cells deficient with p53 gene
[23] = Inhibition of cell proliferation of human Saos2 cells deficient with p53 gene; settings: SAOS-2
Rattus norvegicus [24] = test: In-vivo inhibition of MDM2/p53 interaction in human SJSA1 cells xenografted rat assessed as increase in p21 mRNA level at 30 mg/kg, po measured within 72 hrs post dose by qRT-PCR method; format: functional, organism-based; settings: SJSA-1
Outline: (§1)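 SJSA-1 (MDM2-amplified) tumour-bearing rats were dosed at 30 mg/kg. Tumour samples were collected over time, and p21, MDM2 and PUMA mRNA were measured as p53 pharmacodynamic markers, alongside compound levels.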

Rattus norvegicus [25] = test: In-vivo inhibition of MDM2/p53 interaction in human SJSA1 cells xenografted rat assessed as increase in PUMA mRNA level at 30 mg/kg, po measured within 72 hrs post dose by qRT-PCR method; format: functional, organism-based; settings: SJSA-1; outline: as §1
SJSA-1 [26] = test: Antitumor activity against human SJSA1 cells xenografted in rat assessed as reduction tumor growth dosed orally on daily basis under q24h regime; format: functional, organism-based
Outline: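 SJSA-1 tumour-bearing rats were treated either daily or 3qw (Monday, Wednesday and Friday) across a range of doses, and tumour growth was followed over the treatment course. Plasma AUC0-24 was also determined, along with AUC0-48 for the 3qw schedule.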

Rattus norvegicus [27] = test: Toxicity in human SJSA1 cells xenografted dosed rat assessed as drug toleration dosed orally on daily basis under q24h regime; format: organism-based, SJSA-1; settings: in vivo, po
Outline: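 Rats bearing MDM2-amplified SJSA-1 human tumours, treated daily. Tolerability was monitored during treatment. Histopathology for compound-related findings was performed at the 30 mg/kg daily dose.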

Rattus norvegicus [28] = test: Toxicity in human SJSA1 cells xenografted dosed rat assessed as induction of histopathological changes at 30 mg/kg, po qd; format: organism-based, SJSA-1; settings: in vivo
Outline: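 Daily treatment of SJSA-1 tumour-bearing rats; histopathology was performed on the 30 mg/kg daily dose group to look for compound-related findings.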

Rattus norvegicus [29] = organism: Rattus norvegicus; test: Toxicity in rat assessed as changes in heart parameters; format: organism-based; settings: in vivo
Rattus norvegicus [30] = organism: Rattus norvegicus; test: Toxicity in male rat assessed as changes in adrenal gland parameters; format: organism-based; settings: in vivo
Rattus norvegicus [31] = organism: Rattus norvegicus; test: Toxicity in female rat assessed as changes in adrenal gland parameters; format: organism-based; settings: in vivo
Rattus norvegicus [32] = organism: Rattus norvegicus; test: Toxicity in rat assessed as induction of structural changes in testes tubular epithelium; format: organism-based, Testis; settings: in vivo
Rattus norvegicus [33] = test: Toxicity in human SJSA1 cells xenografted rat assessed as change in body weight at 5 mg/kg, po qd (reference value: 1.9 to 6.8%); format: organism-based, SJSA-1; settings: in vivo
Rattus norvegicus [34] = test: Toxicity in human SJSA1 cells xenografted rat assessed as change in body weight at 30 mg/kg, po qd (reference value: 1.9 to 6.8%); format: organism-based, SJSA-1; settings: in vivo
Rattus norvegicus [35] = test: Toxicity in human SJSA1 cells xenografted rat assessed as mouse survival at 10 mg/kg, po qd; format: organism-based, SJSA-1; settings: in vivo
Outline: (§2)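 Tolerability was monitored in SJSA-1 tumour-bearing rats during the daily and 3qw (Monday, Wednesday, Friday) treatment schedules. Histopathology was done on all 3qw doses and on the 30 mg/kg daily group.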

Rattus norvegicus [36] = test: Toxicity in human SJSA1 cells xenografted rat assessed as mouse survival at 20 mg/kg, po qd; format: organism-based, SJSA-1; settings: in vivo; outline: as §2
Rattus norvegicus [37] = test: Toxicity in human SJSA1 cells xenografted rat assessed as mouse survival at 30 mg/kg, po qd; format: organism-based, SJSA-1; settings: in vivo; outline: as §2
[38] = AUC (0 to 24 hrs) in human SJSA1 cells xenografted rat assessed as mouse survival at 20 mg/kg, po qd; format: ADME, organism-based, SJSA-1; set-up: time < 24 hr, dose 20 mg/kg, route oral; settings: in vivo
Outline: (§3)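 Rats bearing MDM2-amplified human SJSA-1 tumors, dosed orally either daily or 3qw (Monday, Wednesday, Friday). Plasma exposure reported as AUC0-24, plus AUC0-48 for the 3qw schedule.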

[39] = AUC (0 to 24 hrs) in human SJSA1 cells xenografted rat assessed as mouse survival at 30 mg/kg, po qd; format: ADME, organism-based, SJSA-1; set-up: time < 24 hr, dose 30 mg/kg, route oral; settings: in vivo; outline: as §3
[40] = AUC (0 to 24 hrs) in human SJSA1 cells xenografted rat assessed as mouse survival at 70 mg/kg, po dosed 3 times per week; format: ADME, organism-based, SJSA-1; set-up: time < 24 hr, dose 70 mg/kg, route oral; settings: in vivo; outline: as §3

T1 sequence (P10415 whole entry): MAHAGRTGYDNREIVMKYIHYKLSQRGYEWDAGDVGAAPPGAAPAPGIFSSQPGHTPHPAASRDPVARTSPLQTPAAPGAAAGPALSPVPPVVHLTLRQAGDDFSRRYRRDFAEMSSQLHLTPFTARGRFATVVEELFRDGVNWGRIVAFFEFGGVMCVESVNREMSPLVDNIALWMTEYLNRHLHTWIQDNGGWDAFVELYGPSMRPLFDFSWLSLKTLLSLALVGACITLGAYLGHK
Induced myeloid leukemia cell differentiation protein Mcl-1, sequence (Q07820 whole entry): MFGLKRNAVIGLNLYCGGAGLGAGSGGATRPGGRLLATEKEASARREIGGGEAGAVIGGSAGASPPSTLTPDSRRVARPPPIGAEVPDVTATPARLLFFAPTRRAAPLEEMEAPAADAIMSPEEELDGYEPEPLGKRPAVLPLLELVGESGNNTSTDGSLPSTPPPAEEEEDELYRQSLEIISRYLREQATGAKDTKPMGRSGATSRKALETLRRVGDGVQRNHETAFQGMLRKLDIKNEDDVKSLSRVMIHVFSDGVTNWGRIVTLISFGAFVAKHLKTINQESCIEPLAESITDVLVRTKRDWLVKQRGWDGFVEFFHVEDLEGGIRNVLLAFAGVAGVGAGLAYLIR
Baculoviral IAP repeat-containing protein 2, sequence (Q13490 whole entry): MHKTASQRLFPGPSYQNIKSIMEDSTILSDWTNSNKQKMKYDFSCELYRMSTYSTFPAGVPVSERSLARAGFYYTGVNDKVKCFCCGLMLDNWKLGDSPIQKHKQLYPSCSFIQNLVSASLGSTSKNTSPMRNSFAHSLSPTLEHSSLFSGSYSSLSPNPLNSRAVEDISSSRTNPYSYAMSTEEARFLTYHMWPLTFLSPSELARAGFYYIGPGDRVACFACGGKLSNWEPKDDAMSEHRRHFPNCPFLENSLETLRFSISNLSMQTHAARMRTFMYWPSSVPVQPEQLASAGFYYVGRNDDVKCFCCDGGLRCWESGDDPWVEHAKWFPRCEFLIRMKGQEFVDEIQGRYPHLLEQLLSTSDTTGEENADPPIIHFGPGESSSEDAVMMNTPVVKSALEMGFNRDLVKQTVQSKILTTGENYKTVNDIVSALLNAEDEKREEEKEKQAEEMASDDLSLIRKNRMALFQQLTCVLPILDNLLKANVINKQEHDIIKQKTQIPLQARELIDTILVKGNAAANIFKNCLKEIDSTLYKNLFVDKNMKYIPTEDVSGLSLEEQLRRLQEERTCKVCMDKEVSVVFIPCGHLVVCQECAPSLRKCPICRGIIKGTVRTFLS
E3 ubiquitin-protein ligase Mdm2, sequence (P56950 whole entry): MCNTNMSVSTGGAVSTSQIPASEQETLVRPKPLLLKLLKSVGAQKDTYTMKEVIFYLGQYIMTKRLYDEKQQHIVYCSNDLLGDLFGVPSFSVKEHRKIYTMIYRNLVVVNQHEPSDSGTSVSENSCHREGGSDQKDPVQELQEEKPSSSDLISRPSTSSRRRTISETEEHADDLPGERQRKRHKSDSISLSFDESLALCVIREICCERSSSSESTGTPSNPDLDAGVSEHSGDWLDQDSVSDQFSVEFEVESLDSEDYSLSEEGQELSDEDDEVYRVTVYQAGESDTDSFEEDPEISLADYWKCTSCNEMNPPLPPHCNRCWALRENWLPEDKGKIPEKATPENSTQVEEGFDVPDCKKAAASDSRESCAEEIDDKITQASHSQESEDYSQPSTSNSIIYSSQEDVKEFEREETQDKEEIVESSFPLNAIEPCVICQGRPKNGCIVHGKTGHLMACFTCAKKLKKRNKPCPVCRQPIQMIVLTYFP
E3 ubiquitin-protein ligase XIAP, sequence (P98170 whole entry): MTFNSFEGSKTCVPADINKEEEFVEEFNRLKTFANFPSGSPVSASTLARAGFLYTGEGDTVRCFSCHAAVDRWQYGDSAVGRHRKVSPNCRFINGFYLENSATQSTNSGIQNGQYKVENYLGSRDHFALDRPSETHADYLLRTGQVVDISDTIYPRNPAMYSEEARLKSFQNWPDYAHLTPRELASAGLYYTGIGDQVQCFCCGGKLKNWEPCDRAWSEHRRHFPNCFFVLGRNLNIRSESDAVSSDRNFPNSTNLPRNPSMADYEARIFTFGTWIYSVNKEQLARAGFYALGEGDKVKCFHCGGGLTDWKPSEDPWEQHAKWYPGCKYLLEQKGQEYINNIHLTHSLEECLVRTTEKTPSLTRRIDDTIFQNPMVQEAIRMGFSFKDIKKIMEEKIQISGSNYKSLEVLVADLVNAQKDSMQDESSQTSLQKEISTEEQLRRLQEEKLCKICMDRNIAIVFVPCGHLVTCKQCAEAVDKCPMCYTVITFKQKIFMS

COc1cc2c(cc1OC(C)C)[C@H](c1ccc(Cl)cc1)N(c1ccc(N(C)C[C@H]3CC[C@H](N4CCN(C)C(=O)C4)CC3)cc1)C(=O)C2 [CGM-097]
GI50 (SJSA-1 [1]): 0.35 µM
microsomal CLint [2]: 52.3 µL/min/mg
beta t1/2 (Rattus norvegicus [3]): 12.1 h
Vdss (Rattus norvegicus [4]): 6.4 L/kg
fraction unbound [5]: < 0.01
Ki [6]: 0.0205 µM
Ki [7]: 0.0474 µM
half-life [8]: 6.4 h
AUC (Mus musculus): 3.337 µM·h
Vd [9]: 4.2 L/kg
half-life [10]: 19.8 h
AUC (Canis familiaris [11]): 5.993 µM·h
F (Canis familiaris [12]): 74%
fraction unbound [13]: < 0.01
half-life [14]: 8.3 h
Tmax [15]: 1.3 h
IC50 [16]: > 50 µM
IC50 [17]: > 50 µM
IC50 [18]: > 50 µM
IC50 [19]: > 50 µM
IC50 [20]: > 50 µM
IC50 (HCT-116 [21]): 0.454 µM
IC50 (HCT-116 [22]): 16 µM
IC50 [23]: 20.5 µM
inhibition (Rattus norvegicus [24]): Active
inhibition (Rattus norvegicus [25]): Active
growth inhibition (GI) (SJSA-1 [26]): Dose-dependent effect
Activity (Rattus norvegicus [27]): Non-toxic
Activity (Rattus norvegicus [28]): Non-toxic
Activity (Rattus norvegicus [29]): Toxic
Activity (Rattus norvegicus [30]): Toxic
Activity (Rattus norvegicus [31]): Toxic
Activity (Rattus norvegicus [32]): Toxic
Activity (Rattus norvegicus [33]): 2.8%
Activity (Rattus norvegicus [34]): 4.5%
Activity (Rattus norvegicus [35]): Non-toxic
Activity (Rattus norvegicus [36]): Non-toxic
Activity (Rattus norvegicus [37]): Non-toxic
AUC at 24 h [38]: 163 µM·h
AUC at 24 h [39]: 421 µM·h
AUC at 24 h [40]: 616 µM·h
